One block for each compound: values may come before it. The source made the active and inactive calls. No cut-off for these calls is given here.
What was measured:
[1] = target: Platelet-derived growth factor receptor beta (Homo sapiens) (UniProt P09619); experiment: Binding affinity to wild-type human partial length PDGFRB (V582 to Y1009 residues) expressed in bacterial expression system assessed as residual binding level at 5 umol/L by Kinomescan method
[2] = target: T1, Epidermal growth factor receptor (Homo sapiens, UniProt P00533); experiment: Inhibition of wild type EGFR (unknown origin)
T1 sequence (P00533 whole entry, the tested form may be a part): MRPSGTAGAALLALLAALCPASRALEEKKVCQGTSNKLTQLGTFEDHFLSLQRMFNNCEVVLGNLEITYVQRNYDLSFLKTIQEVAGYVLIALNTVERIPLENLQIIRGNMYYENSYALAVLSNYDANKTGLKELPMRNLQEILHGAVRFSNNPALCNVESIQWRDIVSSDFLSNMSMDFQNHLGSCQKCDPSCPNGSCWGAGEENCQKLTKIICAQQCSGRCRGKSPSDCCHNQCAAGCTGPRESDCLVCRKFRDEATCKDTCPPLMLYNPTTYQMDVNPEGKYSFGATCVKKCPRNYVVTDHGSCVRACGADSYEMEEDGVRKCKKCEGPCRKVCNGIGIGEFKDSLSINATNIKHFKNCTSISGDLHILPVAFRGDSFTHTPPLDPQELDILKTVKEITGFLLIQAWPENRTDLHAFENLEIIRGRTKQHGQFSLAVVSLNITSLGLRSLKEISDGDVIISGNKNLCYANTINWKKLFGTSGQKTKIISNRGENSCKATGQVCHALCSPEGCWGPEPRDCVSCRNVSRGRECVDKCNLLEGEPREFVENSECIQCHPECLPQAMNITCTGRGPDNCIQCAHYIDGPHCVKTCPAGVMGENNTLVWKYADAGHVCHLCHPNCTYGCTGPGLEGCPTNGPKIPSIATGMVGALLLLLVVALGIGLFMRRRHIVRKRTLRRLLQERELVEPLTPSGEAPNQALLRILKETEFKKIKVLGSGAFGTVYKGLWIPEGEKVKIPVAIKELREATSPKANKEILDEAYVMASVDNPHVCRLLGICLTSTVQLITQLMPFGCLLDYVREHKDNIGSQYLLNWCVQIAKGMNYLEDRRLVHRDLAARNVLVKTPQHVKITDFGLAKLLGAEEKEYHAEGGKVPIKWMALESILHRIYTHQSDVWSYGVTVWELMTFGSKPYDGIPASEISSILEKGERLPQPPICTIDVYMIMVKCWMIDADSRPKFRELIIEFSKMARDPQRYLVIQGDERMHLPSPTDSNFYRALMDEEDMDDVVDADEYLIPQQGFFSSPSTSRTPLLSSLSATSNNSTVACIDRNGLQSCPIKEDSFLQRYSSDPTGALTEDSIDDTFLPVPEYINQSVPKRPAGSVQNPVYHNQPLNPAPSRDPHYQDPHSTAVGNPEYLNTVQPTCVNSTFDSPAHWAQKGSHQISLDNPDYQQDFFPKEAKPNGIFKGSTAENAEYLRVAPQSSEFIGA

[3] = target: Mast/stem cell growth factor receptor Kit (Homo sapiens) (UniProt P10721); experiment: Binding affinity to wild type human partial length c-KIT (I571 to D952 residues) expressed in bacterial expression system assessed as residual binding level at 5 umol/L by Kinomescan method
[4] = target: Tyrosine-protein kinase receptor UFO (Homo sapiens) (UniProt P30530); experiment: Binding affinity to wild-type human partial length AXL (R497 to Y821 residues) expressed in bacterial expression system assessed as residual binding level at 5 umol/L by Kinomescan method
[5] = target: Protein-tyrosine kinase 6 (Homo sapiens) (UniProt Q13882); experiment: Binding affinity to wild-type human partial length BRK (L166 to T451 residues) expressed in bacterial expression system assessed as residual binding level at 5 umol/L by Kinomescan method
[6] = target: Platelet-derived growth factor receptor alpha (Homo sapiens) (UniProt P16234); experiment: Binding affinity to wild-type human partial length PDGFRA (V575 to D1002 residues) expressed in mammalian expression system assessed as residual binding level at 5 umol/L by Kinomescan method
[7] = target: Tyrosine-protein kinase ABL1 (Homo sapiens) (UniProt P00519); experiment: Binding affinity to wild-type human phosphorylated ABL1 (S229 to K512 residues) expressed in mammalian expression system assessed as residual binding level at 5 umol/L by Kinomescan method
[8] = target: Receptor-interacting serine/threonine-protein kinase 2 (Homo sapiens, UniProt O43353); experiment: Binding affinity to wild-type human partial length RIPK2 (M1 to K310 residues) expressed in bacterial expression system assessed as residual binding level at 5 umol/L by Kinomescan method
[9] = target: Epithelial discoidin domain-containing receptor 1 (Homo sapiens) (UniProt Q08345); experiment: Binding affinity to wild-type human partial length DDR1 (R565 to V876 residues) expressed in bacterial expression system assessed as residual binding level at 5 umol/L by Kinomescan method
Sequence of Epithelial discoidin domain-containing receptor 1 (Homo sapiens) (Q08345 whole entry, the tested form may be a part): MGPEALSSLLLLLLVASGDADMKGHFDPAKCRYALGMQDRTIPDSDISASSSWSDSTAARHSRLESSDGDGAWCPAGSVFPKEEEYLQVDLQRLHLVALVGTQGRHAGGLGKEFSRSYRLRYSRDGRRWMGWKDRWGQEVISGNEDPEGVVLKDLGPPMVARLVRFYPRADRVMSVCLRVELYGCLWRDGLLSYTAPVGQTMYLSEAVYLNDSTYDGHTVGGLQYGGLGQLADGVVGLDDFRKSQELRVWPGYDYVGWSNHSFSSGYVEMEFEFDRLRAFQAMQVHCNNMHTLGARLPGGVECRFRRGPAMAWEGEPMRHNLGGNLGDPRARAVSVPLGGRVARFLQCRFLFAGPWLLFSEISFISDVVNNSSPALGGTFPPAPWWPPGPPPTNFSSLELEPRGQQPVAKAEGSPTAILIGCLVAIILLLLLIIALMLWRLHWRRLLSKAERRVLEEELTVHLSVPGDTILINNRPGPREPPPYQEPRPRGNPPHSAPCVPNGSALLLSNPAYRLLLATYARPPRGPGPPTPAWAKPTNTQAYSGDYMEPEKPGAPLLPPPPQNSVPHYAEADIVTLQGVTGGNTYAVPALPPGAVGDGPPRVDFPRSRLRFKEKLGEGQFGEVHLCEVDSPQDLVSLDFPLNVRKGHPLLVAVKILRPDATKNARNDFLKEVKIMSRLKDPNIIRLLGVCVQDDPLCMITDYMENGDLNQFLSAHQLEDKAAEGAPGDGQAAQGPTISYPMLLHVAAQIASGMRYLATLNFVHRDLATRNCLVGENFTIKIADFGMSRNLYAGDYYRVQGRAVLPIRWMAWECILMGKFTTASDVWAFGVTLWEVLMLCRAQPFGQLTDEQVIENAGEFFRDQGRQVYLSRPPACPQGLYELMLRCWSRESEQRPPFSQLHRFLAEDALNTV

[10] = target: T2, Hepatocyte growth factor receptor (Homo sapiens, UniProt P08581); experiment: Binding affinity to wild type human partial length c-MET (D1010 to S1367 residues) expressed in bacterial expression system assessed as residual binding level at 5 umol/L by Kinomescan method
T2 sequence (P08581 whole entry, the tested form may be a part): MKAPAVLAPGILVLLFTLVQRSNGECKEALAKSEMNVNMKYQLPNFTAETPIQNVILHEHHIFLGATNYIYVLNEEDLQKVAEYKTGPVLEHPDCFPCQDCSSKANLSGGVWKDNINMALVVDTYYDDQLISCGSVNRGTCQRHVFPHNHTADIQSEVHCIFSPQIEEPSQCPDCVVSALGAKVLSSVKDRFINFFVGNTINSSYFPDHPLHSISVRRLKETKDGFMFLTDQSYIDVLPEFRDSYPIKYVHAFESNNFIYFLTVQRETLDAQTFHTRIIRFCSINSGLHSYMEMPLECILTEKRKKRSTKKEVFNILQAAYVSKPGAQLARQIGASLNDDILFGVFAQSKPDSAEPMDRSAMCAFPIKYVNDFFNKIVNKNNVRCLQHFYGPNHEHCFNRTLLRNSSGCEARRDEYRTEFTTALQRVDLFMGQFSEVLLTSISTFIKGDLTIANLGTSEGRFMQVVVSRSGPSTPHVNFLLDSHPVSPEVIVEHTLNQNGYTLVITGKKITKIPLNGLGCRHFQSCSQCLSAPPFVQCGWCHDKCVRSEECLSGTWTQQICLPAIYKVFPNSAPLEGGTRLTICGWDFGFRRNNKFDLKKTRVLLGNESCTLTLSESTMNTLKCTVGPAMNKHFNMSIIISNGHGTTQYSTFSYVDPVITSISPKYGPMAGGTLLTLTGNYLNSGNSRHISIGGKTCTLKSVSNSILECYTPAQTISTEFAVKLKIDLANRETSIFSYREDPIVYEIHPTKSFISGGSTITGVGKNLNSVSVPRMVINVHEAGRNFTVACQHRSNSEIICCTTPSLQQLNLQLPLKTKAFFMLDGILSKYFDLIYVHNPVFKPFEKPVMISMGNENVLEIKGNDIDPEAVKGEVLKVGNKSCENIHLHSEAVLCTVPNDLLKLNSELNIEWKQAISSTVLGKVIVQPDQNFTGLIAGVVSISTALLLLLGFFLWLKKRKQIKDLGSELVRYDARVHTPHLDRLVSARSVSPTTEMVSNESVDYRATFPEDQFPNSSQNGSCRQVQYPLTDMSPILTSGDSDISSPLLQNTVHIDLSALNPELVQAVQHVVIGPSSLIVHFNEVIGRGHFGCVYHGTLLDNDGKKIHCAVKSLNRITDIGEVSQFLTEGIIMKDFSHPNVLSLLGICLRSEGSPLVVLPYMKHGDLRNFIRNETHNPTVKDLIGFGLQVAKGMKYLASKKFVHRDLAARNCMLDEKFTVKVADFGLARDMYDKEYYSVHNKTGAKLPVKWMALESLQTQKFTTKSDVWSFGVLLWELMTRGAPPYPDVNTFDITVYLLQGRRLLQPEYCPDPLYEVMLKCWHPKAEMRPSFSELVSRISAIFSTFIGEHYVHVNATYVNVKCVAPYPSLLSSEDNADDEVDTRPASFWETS

[11] = target: Tyrosine-protein kinase Blk (Homo sapiens) (UniProt P51451); experiment: Binding affinity to wild-type human partial length BLK (G211 to L503 residues) expressed in bacterial expression system assessed as residual binding level at 5 umol/L by Kinomescan method
[12] = target: T1, Epidermal growth factor receptor; experiment: Binding affinity to wild-type human partial length EGFR (R669 to V1011 residues) expressed in bacterial expression system assessed as residual binding level at 5 umol/L by Kinomescan method
[13] = target: Tyrosine-protein kinase Lck (Homo sapiens) (UniProt P06239); experiment: Binding affinity to wild-type human partial length LCK (R207 to P509 residues) expressed in bacterial expression system assessed as residual binding level at 5 umol/L by Kinomescan method
[14] = target: T3, Tyrosine-protein kinase receptor UFO (Homo sapiens, UniProt P30530); experiment: Inhibition of AXL (unknown origin)
T3 sequence (P30530 whole entry): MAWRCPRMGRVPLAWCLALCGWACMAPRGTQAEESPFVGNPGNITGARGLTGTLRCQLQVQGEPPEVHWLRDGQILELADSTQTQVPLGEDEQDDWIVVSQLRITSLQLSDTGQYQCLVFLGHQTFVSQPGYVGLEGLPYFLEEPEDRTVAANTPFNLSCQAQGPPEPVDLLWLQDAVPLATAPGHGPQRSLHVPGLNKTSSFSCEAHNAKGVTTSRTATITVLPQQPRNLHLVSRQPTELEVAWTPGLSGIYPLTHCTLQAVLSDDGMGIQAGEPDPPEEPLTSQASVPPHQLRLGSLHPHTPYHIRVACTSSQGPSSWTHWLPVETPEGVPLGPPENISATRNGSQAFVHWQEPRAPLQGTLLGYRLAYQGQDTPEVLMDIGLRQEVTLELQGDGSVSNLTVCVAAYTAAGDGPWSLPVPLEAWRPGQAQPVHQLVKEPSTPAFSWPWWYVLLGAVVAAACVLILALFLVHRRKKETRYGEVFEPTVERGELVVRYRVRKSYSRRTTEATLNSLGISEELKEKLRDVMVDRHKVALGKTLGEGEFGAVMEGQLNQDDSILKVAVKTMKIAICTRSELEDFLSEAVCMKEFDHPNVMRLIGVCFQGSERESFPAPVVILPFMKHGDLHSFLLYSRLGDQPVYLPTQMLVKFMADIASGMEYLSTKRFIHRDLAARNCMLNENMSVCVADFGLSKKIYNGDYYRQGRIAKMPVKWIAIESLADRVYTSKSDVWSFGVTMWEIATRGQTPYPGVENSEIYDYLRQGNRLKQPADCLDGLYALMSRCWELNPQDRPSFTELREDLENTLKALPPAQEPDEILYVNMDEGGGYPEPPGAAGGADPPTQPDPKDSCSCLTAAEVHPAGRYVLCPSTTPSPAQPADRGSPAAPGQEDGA

[15] = target: T4, Proto-oncogene tyrosine-protein kinase Src (Homo sapiens, UniProt P12931); experiment: Inhibition of SRC (unknown origin)
T4 sequence (P12931 2-536 limits assumed): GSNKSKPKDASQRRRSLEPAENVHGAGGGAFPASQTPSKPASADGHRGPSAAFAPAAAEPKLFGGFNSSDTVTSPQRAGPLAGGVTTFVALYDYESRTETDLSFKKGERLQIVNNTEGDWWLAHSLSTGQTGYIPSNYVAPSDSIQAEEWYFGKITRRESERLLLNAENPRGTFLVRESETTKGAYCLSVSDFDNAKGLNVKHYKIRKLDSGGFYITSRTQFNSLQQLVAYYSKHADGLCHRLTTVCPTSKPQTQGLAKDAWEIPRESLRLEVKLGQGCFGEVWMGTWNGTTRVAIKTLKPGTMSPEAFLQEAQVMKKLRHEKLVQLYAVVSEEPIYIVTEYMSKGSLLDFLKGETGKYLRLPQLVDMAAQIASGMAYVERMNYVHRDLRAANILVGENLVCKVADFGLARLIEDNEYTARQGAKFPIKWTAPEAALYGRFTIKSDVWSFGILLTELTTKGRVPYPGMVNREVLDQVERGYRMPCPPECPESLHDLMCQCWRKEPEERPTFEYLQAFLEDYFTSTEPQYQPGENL

[16] = Ratio of IC50 for antimigratory activity against human MDA-MB-231 cells after 3.5 hrs by microscopy based Boyden chamber assay to IC50 for inhibition of AXL (unknown origin)
[17] = target: Serine/threonine-protein kinase 10 (Homo sapiens, UniProt O94804); experiment: Binding affinity to wild-type human partial length LOK (E16 to V314 residues) expressed in bacterial expression system assessed as residual binding level at 5 umol/L by Kinomescan method
[18] = target: T4, Proto-oncogene tyrosine-protein kinase Src; experiment: Binding affinity to wild-type human partial length SRC (L240 to L536 residues) expressed in bacterial expression system assessed as residual binding level at 5 umol/L by Kinomescan method
[19] = target: Macrophage colony-stimulating factor 1 receptor (Homo sapiens) (UniProt P07333); experiment: Binding affinity to wild-type human partial length CSF1R (I564 to S939 residues) expressed in bacterial expression system assessed as residual binding level at 5 umol/L by Kinomescan method
Sequence of Macrophage colony-stimulating factor 1 receptor (Homo sapiens) (P07333 whole entry, the tested form may be a part): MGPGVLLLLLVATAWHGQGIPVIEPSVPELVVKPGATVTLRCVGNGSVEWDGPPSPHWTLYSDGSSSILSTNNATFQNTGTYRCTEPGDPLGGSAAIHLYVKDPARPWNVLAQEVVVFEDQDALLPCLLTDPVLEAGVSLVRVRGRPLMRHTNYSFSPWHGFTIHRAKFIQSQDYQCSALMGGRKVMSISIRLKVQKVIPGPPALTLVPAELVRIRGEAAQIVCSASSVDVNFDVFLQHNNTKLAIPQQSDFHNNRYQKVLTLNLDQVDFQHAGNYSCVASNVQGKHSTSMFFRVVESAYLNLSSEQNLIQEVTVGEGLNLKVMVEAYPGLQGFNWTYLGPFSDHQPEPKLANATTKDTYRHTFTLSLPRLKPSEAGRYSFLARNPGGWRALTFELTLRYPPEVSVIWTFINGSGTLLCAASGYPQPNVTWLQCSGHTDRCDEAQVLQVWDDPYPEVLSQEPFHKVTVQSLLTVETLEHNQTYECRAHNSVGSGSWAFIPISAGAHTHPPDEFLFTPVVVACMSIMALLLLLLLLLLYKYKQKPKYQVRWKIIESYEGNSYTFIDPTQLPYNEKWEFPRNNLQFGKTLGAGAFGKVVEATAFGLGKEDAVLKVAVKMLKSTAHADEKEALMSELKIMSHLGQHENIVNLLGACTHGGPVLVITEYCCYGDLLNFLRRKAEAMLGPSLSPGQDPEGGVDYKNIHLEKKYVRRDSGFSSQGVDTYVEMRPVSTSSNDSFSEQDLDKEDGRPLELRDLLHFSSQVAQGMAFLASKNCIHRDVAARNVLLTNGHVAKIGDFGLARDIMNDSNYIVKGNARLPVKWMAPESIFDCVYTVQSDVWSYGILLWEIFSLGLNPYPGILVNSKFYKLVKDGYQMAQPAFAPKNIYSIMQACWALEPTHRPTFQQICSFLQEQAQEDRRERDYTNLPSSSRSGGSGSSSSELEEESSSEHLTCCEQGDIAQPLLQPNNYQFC

[20] = target: T2, Hepatocyte growth factor receptor; experiment: Inhibition of c-MET (unknown origin)
[21] = Selectivity ratio of compound effect for anti-invasive activity against human MDA-MB-231 cells to IC50 for AXL (unknown origin) phosphorylation
MDA-MB-231 [22] = experiment: Antimigratory activity against human MDA-MB-231 cells after 3.5 hrs by microscopy based Boyden chamber assay; assay type: functional, cell-based; details: MDA-MB-231, 3.5 h
Method in brief: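 Modified Boyden chamber: MDA-MB-231 cells plated in 0.1% FCS medium, migrating through 8 µm pore membrane toward 1% FCS chemoattractant for 3.5 h; transmigrated cells counted microscopically in at least 5 random fields per well.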

MDA-MB-231 [23] = experiment: Antimigratory activity against human MDA-MB-231 cells assessed as inhibition of large cell aggregate formation after 5 hrs by matrigel assay; assay type: functional, cell-based; details: MDA-MB-231, 5 h
Method in brief: (§1)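 MDA-MB-231 cells (7000/well) seeded on polymerized 3 mg/mL Matrigel (set ≥16 h at 37°C) in serum-free medium; inhibitor added at seeding, aggregates forming over 5 h.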

MDA-MB-231 [24] = experiment: Anti-invasive activity against human MDA-MB-231 cells up to 3 uM after 5 hrs by matrigel assay; assay type: functional, cell-based; method in brief: as §1
[25] = target: T3, Tyrosine-protein kinase receptor UFO; experiment: Inhibition of AXL (unknown origin) phosphorylation after 1 hr by ELISA
MDA-MB-231 [26] = experiment: Antimetastatic activity against human MDA-MB-231 cells xenografted in mouse assessed as reduction in lymph node infiltrates at 10 mg/kg, iv administered 3 times per week measured 3 times per week starting at day 12 by hematoxylin and eosin staining based assay; assay type: functional, organism-based
Method in brief: (§2)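 Female SCID/Beige mice inoculated with 2 x 10^6 MDA-MB-231 cells in HBSS:Matrigel (1:1) into third mammary fat pad under ketamine/xylazine. Test agent 30 mg/kg ip twice daily (12 h apart) in PEG400/H2O 70:30, or paclitaxel 10 mg/kg iv three times weekly; 10 mice/group. Tumors measured three times weekly from day 12; lungs and lymph nodes excised, formalin-fixed, nodes H&E-scored (mean ± SEM).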

MDA-MB-231 [27] = experiment: Antimetastatic activity against human MDA-MB-231 cells xenografted in mouse assessed as reduction in lung metastasis at 10 mg/kg, iv administered 3 times per week measured 3 times per week starting at day 12 by hematoxylin and eosin staining based assay relative to control; assay type: functional; design: scale not given: the % may be the effect or the level left; method in brief: as §2
[28] = Toxicity in SCID/beige mouse xenografted with human MDA-MB-231 cells assessed as body weight gain at 10 mg/kg, iv administered 3 times per week measured 3 times per week starting at day 12; assay type: organism-based; details: in vivo
MDA-MB-231 [29] = experiment: Antitumor activity against human MDA-MB-231 cells xenografted in mouse assessed as tumor growth inhibition at 10 mg/kg, iv administered 3 times per week measured 3 times per week starting at day 12; assay type: functional, organism-based; method in brief: as §2

Activity [1]: Active
IC50 [2]: 592 nM
Activity [3]: Active
Activity [4]: Active
Activity [5]: Active
Activity [6]: Active
Activity [7]: Active
Activity [8]: Active
Activity [9]: Active
Activity [10]: Active
Activity [11]: Active
Activity [12]: Active
Activity [13]: Active
IC50 [14]: 46 nM
IC50 [15]: 1720 nM
Activity [17]: Active
Activity [18]: Active
Activity [19]: Active
IC50 [20]: 609 nM
SMILES: COc1cc2c(Oc3ccc(NS(=O)(=O)c4ccccc4C(F)(F)F)cc3F)ccnc2cc1OCCCN1CCC(C)CC1
Ratio IC50 [16]: >50

IC50 [2]: 3080 nM
IC50 (MDA-MB-231 [22]): 4300 nM
IC50 (MDA-MB-231 [23]): 103 nM
IC50 [25]: 51 nM
IC50 [14]: 51 nM
IC50 [15]: 1950 nM
IC50 [20]: 1540 nM
SMILES: COc1cc2c(Oc3ccc(NS(=O)(=O)c4ccccc4OC(F)(F)F)cc3F)ccnc2cc1OCCCN1CCN(C)CC1
Selectivity ratio [21]: 2 - 6
inhibition (MDA-MB-231 [24]): Active
Ratio IC50 [16]: >50

SMILES: CC(=O)O[C@H]1C(=O)[C@@]2(C)[C@H]([C@H](OC(=O)c3ccccc3)[C@]3(O)C[C@H](OC(=O)[C@H](O)[C@@H](NC(=O)c4ccccc4)c4ccccc4)C(C)=C1C3(C)C)[C@]1(OC(C)=O)CO[C@@H]1C[C@@H]2O [PACLITAXEL]
Activity (MDA-MB-231 [26]): inactive
Activity (MDA-MB-231 [27]): 54.3%
Activity [28]: Toxic
TGI (MDA-MB-231 [29]): Active

IC50 [25]: > 1000 nM
SMILES: COc1cc2nccc(Oc3ccc(NS(=O)(=O)c4ccc(F)c(Cl)c4)c(F)c3)c2cc1OC

IC50 [25]: > 1000 nM
SMILES: COc1cc2c(Oc3ccc(NS(=O)(=O)c4cc(F)ccc4F)cc3F)ccnc2cc1OCC(=O)N(C)C

Activity [1]: Active
IC50 [2]: 650 nM
Activity [3]: Active
Activity [4]: Active
Activity [5]: Active
Activity [6]: Active
IC50 [25]: 21 nM
Activity [7]: Active
Activity [8]: Active
Activity [9]: Active
Activity [10]: Active
Activity [11]: Active
Activity [12]: Active
Activity [13]: Active
IC50 [14]: 21 nM
IC50 [15]: 995 nM
Activity [17]: Active
Activity [18]: Active
Activity [19]: Active
IC50 [20]: 338 nM
SMILES: COc1cc2c(Oc3ccc(NS(=O)(=O)c4ccccc4C(F)(F)F)cc3F)ccnc2cc1OCCCN1CCOCC1
Ratio IC50 [16]: >50

IC50 [25]: > 1000 nM
SMILES: COc1cc2nccc(Oc3ccc(NS(=O)(=O)c4c(F)cccc4F)c(F)c3)c2cc1OC

Reference: ChEMBL document CHEMBL4371006, “Discovery of N-[4-(Quinolin-4-yloxy)phenyl]benzenesulfonamides as Novel AXL Kinase Inhibitors” (J Med Chem, 2018)
